The test system of data set [1] is Staphylococcus aureus. The data set can be described thus: Antibacterial activity against Staphylococcus aureus ATCC 29213 after 16 to 18 hrs by CLSI M07-A10 protocol based dilution method. Type of data set: functional. The essentials: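 MIC against ATCC 29213 determined by a previously described protocol; values in μg/mL.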
In data set [2] the test system is Staphylococcus aureus. The data set can be described thus: Antibacterial activity against vancomycin-resistant Staphylococcus aureus SA-HIP-14300 after 16 to 18 hrs by CLSI M07-A10 protocol based dilution method. Type of data set: functional.
The test system of data set [3] is Staphylococcus aureus. Nature of the data set: Antibacterial activity against vancomycin-resistant Staphylococcus aureus SA-HIP-11983 after 16 to 18 hrs by CLSI M07-A10 protocol based dilution method. The data set is classed as functional.
Data set [4] concerns Staphylococcus aureus. Nature of the data set: Antibacterial activity against vancomycin-resistant Staphylococcus aureus SA-HIP-15178 after 16 to 18 hrs by CLSI M07-A10 protocol based dilution method. The data set is classed as functional.
Data set [5] deals with Staphylococcus aureus. The data set can be described thus: Antibacterial activity against vancomycin-resistant Staphylococcus aureus SA-71080 after 16 to 18 hrs by CLSI M07-A10 protocol based dilution method. Type of data set: functional.
The test system of data set [6] is Staphylococcus aureus. Nature of the data set: Antibacterial activity against vancomycin-resistant Staphylococcus aureus HIP14300 after 16 to 18 hrs by CLSI M07-A10 protocol based dilution method. The data set is classed as functional.
The test system of data set [7] is Staphylococcus aureus. Nature of the data set: Antibacterial activity against vancomycin-resistant Staphylococcus aureus 1002434 after 16 to 18 hrs by CLSI M07-A10 protocol based dilution method. Type of data set: functional.
The test system of the next data set is Klebsiella pneumoniae. The data set can be described thus: Antibacterial activity against Klebsiella pneumoniae ATCC BAA-1705 after 16 to 18 hrs by CLSI M07-A10 protocol based dilution method. The data set is classed as functional.
Another data set deals with Acinetobacter baumannii. The data set can be described thus: Antibacterial activity against Acinetobacter baumannii BAA-1605 after 16 to 18 hrs by CLSI M07-A10 protocol based dilution method. The data set is classed as functional.
For data set [8], the system named is Staphylococcus aureus. The data set can be described thus: Bactericidal activity against vancomycin-resistant Staphylococcus aureus HIP11714 at 10 times MIC measured up to 24 hrs by time kill assay. Type of data set: functional, organism-based.
Data set [9] in a line: L-cysteine reactivity in pH 7.4 phosphate buffer assessed as pseudo first order rate constant at 100 uM measured at 10 mins time interval up to 60 mins by HPLC analysis.
Data set [10] in a line: Chemical reactivity assessed as thiolated-adduct formation at 25 uM using 4-nitrobenzyl thiol after 1 hr by HPLC analysis. The data set is classed as physicochemical.
Data set [11] deals with Staphylococcus aureus. Nature of the data set: Binding affinity to Staphylococcus aureus ATCC 29213 DAPDC at 10 uM in presence of 9-(Pent-4-yn-1-yl)-1a,10a-dihydro-2H-oxireno[2',3':4,5]-benzo[1,2-a]carbazole-2,10(9H)-dione after 1 hr by biotin-azide fluorescence dependent LC-MS/MS-based ABPP assay. The method in brief: (§1)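 Competitive LC–MS/MS ABPP on S. aureus soluble proteome. Pretreatment 1 h with DMSO, compound (10 μM), comparator (10 μM) or iodoacetamide (10 mM). Chase with alkyne probe (10 μM, 1 h), then Cu-catalysed click with biotin-azide and LC–MS/MS. Targets were proteins at ratio ≤0.1 versus DMSO in the compound and IAM groups and ~1 in the comparator group.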

Data set [12] deals with Staphylococcus aureus. Nature of the data set: Binding affinity to Staphylococcus aureus ATCC 29213 HxlR family transcriptional regulator at 10 uM in presence of 9-(Pent-4-yn-1-yl)-1a,10a-dihydro-2H-oxireno[2',3':4,5]-benzo[1,2-a]carbazole-2,10(9H)-dione after 1 hr by biotin-azide fluorescence dependent LC-MS/MS-based ABPP assay. The method in brief: as §1
In data set [13] the test system is Staphylococcus aureus. The data set can be described thus: Binding affinity to Staphylococcus aureus ATCC 29213 MarR family transcriptional regulator at 10 uM in presence of 9-(Pent-4-yn-1-yl)-1a,10a-dihydro-2H-oxireno[2',3':4,5]-benzo[1,2-a]carbazole-2,10(9H)-dione after 1 hr by biotin-azide fluorescence dependent LC-MS/MS-based ABPP assay. The essentials:
as §1

Data set [14] deals with Staphylococcus aureus. The data set can be described thus: Binding affinity to Staphylococcus aureus ATCC 29213 MEP-cytidylyltransferase at 10 uM in presence of 9-(Pent-4-yn-1-yl)-1a,10a-dihydro-2H-oxireno[2',3':4,5]-benzo[1,2-a]carbazole-2,10(9H)-dione after 1 hr by biotin-azide fluorescence dependent LC-MS/MS-based ABPP assay. The method in brief: as §1
The test system of data set [15] is Staphylococcus aureus. Nature of the data set: Binding affinity to Staphylococcus aureus ATCC 29213 Catabolite control protein A at 10 uM in presence of 9-(Pent-4-yn-1-yl)-1a,10a-dihydro-2H-oxireno[2',3':4,5]-benzo[1,2-a]carbazole-2,10(9H)-dione after 1 hr by biotin-azide fluorescence dependent LC-MS/MS-based ABPP assay. The method in brief: as §1

SMILES strings stand for the structures. Values after ≈ are worked out from the molar mass of the structure shown. Active and inactive are the calls of the source. The rule behind the calls is not given here.

Regarding `CC(C)n1c2ccccc2c2ccc3c(c21)C(=O)C1OC1C3=O` (configuration not stated), the MIC in the data set on Staphylococcus aureus [1] was 0.125 to 0.5 µg/mL (≈ 0.409 to 1.64 µM); in the data set with Staphylococcus aureus [2] it was 0.5 µg/mL (≈ 1.64 µM); against Staphylococcus aureus [3] it was 0.5 µg/mL (≈ 1.64 µM); in the data set on Staphylococcus aureus [4], 0.5 µg/mL (≈ 1.64 µM); with Staphylococcus aureus [5], 0.5 µg/mL (≈ 1.64 µM); against Staphylococcus aureus [6] it was 0.5 µg/mL (≈ 1.64 µM). In addition, the MIC turned out to be 0.5 µg/mL (≈ 1.64 µM) with Staphylococcus aureus [7], 64 µg/mL (≈ 210 µM) against Klebsiella pneumoniae and 64 µg/mL (≈ 210 µM) against Acinetobacter baumannii. Further, the outcome in the data set on Staphylococcus aureus [8], in the data set on Staphylococcus aureus [11], in the data set with Staphylococcus aureus [12], in the data set with Staphylococcus aureus [13], in the data set on Staphylococcus aureus [14] and in the data set with Staphylococcus aureus [15] was Active. Further, in data set [9], the K turned out to be 7.54 ×10⁻² /min. The outcome in data set [10] was Active.

The record behind these values is ChEMBL document CHEMBL4359831, “Chemoproteomics of an Indole-Based Quinone Epoxide Identifies Druggable Vulnerabilities in Vancomycin-Resistant Staphylococcus aureus” (J Med Chem, 2019).
